These results are taken from ChEMBL document CHEMBL1137474, “Synthesis, DNA binding, and cytotoxicity studies of pyrrolo[2,1-c][1,4]benzodiazepine-anthraquinone conjugates” (Bioorg Med Chem, 2007).

The test system of one test is DNA. In words: Binding affinity for calf thymus DNA at 20 uM after 18 hrs by thermal denaturation assay. Format: nucleic-acid assay. As to conditions: Bos taurus.
The next test relates to HOP-62. As to the kind of experiment: Cytotoxicity against human Hop62 cells by sulforhodamine B assay. The test is classed as functional, cell-based. A digest of the protocol:
(§1)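 Cells in RPMI 1640 with 10% FBS and 2 mM L-glutamine, seeded at densities suited to doubling time, preincubated 24 h at 37 °C, 5% CO2. Drug added for a further 48 h. Fixed with cold TCA (final 10%) for 60 min at 4 °C, then SRB-stained. Bound dye eluted with 10 mM Tris base and read at 540 nm (690 nm reference). Growth taken relative to control wells. IC50 read from dose-response graphs. Triplicate wells, three repeat experiments.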
On the technique in general: Sulforhodamine B stains cellular protein and so reports cell mass.

Another test deals with SiHa. As to the kind of experiment: Cytotoxicity against human SiHa cells by sulforhodamine B assay. The test is classed as functional, cell-based. The procedure, abridged: as §1
Another test concerns MCF7. As to the kind of experiment: Cytotoxicity against human MCF7 cells by sulforhodamine B assay. The test is classed as functional, cell-based. The procedure, abridged:
as §1

A further test concerns ZR-75-1. As to the kind of experiment: Cytotoxicity against human ZR-75-1 cells by sulforhodamine B assay. The test is classed as functional, cell-based. A digest of the protocol: as §1
The test system of another test is PC-3. As to the kind of experiment: Cytotoxicity against human PC3 cells by sulforhodamine B assay. The test is classed as functional, cell-based. The procedure, abridged:
as §1

The subject of a further test is COLO 205. In words: Cytotoxicity against human Colo205 cells by sulforhodamine B assay. Format: functional, cell-based. The procedure, abridged: as §1
For another test, the system named is A2780. As to the kind of experiment: Cytotoxicity against human A2780 cells by sulforhodamine B assay. Format: functional, cell-based. A digest of the protocol: as §1

A value given as a limit tells only on which side of the number the result lay.

Usually ΔTm stands for the change in melting temperature against a reference sample. Broadly, the IC50 is the concentration that gives 50% inhibition. The low end stands for higher potency, the high end for lower potency. On to `COc1cc2c(cc1OCCCCCOc1ccc(OCCCCCOc3cc4c(cc3OC)C(=O)N3CCC[C@H]3C=N4)c3c1C(=O)c1ccccc1C3=O)N=C[C@@H]1CCCN1C2=O`, for which the thermal shift (ΔTm) in the test with DNA came to 6 °C. Further, the IC50 was 1400 nM in the test with HOP-62; 800 nM in the test with SiHa; 1200 nM with MCF7; 1500 nM in the test on ZR-75-1; 1000 nM in the test with PC-3; less than 1000 nM in the test with COLO 205. Further, the 50% inhibitory concentration (IC50) with A2780 was found to be 500 nM.

On to `COc1cc2c(cc1OCCCCC(=O)Nc1cccc3c1C(=O)c1ccccc1C3=O)N=C[C@@H]1CCCN1C2=O`, for which, in the test with DNA, the ΔTm is 5.2 °C. Besides, the 50% inhibitory concentration (IC50) in the test with HOP-62 was 1000 nM; in the test on SiHa it was 1200 nM; with MCF7, 600 nM; in the test with ZR-75-1 it was 500 nM; in the test with PC-3 it was 800 nM; in the test on COLO 205 it was less than 1000 nM. This compound gave an IC50 in the test on A2780 of 500 nM.

On to `COc1cc2c(cc1OCCCOc1ccc(OCCCOc3cc4c(cc3OC)C(=O)N3CCC[C@H]3C=N4)c3c1C(=O)c1ccccc1C3=O)N=C[C@@H]1CCCN1C2=O`, for which, in the test on DNA, the ΔTm worked out at 17.9 °C. The concentration for half-maximal inhibition (IC50) is less than 1000 nM with HOP-62; 800 nM with SiHa; 600 nM in the test on MCF7; 500 nM with ZR-75-1; 600 nM with PC-3; less than 1000 nM with COLO 205. The compound further displayed an IC50 in the test on A2780 of 600 nM.

In the case of `COc1cccc2c1C(=O)c1c(O)c3c(c(O)c1C2=O)C[C@@](O)(C(=O)CO)C[C@@H]3O[C@H]1C[C@H](N)[C@H](O)[C@H](C)O1` [DOXORUBICIN], the half-maximal inhibitory concentration (IC50) in the test on HOP-62 was determined as 1000 nM; with SiHa it was 1500 nM; in the test with MCF7, 500 nM; in the test with ZR-75-1, 600 nM; in the test with PC-3, 500 nM; in the test on COLO 205, 2000 nM. This compound returned an IC50 with A2780 of 500 nM.

`COc1cc2c(cc1OCCCC(=O)Nc1cccc3c1C(=O)c1ccccc1C3=O)N=C[C@@H]1CCCN1C2=O`: in the test with DNA, the ΔTm was found to be 9.1 °C. In addition, the IC50 with HOP-62 came to 800 nM; in the test on SiHa, 1800 nM; in the test on MCF7, 1400 nM; in the test with ZR-75-1, 500 nM; with PC-3 it was 800 nM; in the test with COLO 205 it was 1800 nM. The compound also had a half-maximal inhibitory concentration (IC50) in the test with A2780 of 500 nM.

As to `COc1cc2c(cc1OCCCCOc1ccc(OCCCCOc3cc4c(cc3OC)C(=O)N3CCC[C@H]3C=N4)c3c1C(=O)c1ccccc1C3=O)N=C[C@@H]1CCCN1C2=O`, in the test with DNA, the ΔTm was found to be 1.6 °C. The concentration for half-maximal inhibition (IC50) in the test on SiHa amounted to 9000 nM; with MCF7, 9000 nM; in the test on PC-3, 7000 nM; in the test with COLO 205, 10000 nM; in the test with A2780 it was 10000 nM.
